In ChEMBL document CHEMBL1153578, “Synthesis and evaluation of anti-tumor activities of N4 fatty acyl amino acid derivatives of 1-beta-arabinofuranosylcytosine” (Eur J Med Chem, 2009):

Experiments:
HeLa = assay: Cytotoxicity against human HeLa cells after 48 hrs by MTT assay; format: functional, cell-based
In short: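 HeLa cells were grown in DMEM with 10% FBS and penicillin/streptomycin, seeded at 5 × 10⁴/mL, and treated with 0.5, 1.0, 5.0, 10 and 50 of compound in PBS with 4% DMSO, in triplicate. MTT (5 mg/mL) was added for 4 h at 37 °C without centrifugation, then supernatant removed and formazan dissolved in DMSO. Read at 570 nm (reference 630 nm) with survival normalized to medium-blanked control; IC50 = concentration causing 50% cell death.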

CCRF S-180 [1] = assay: Antitumor activity against mouse S180 cells xenografted in ip dosed Kunming mouse assessed as tumor weight after 7 days; format: functional
In short: (§1)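 Kunming mice received 0.2 mL of S180 cells (passaged in mouse abdomen, harvested day 8, 2.0 × 10⁷/mL) and were randomized into groups of 10. Compounds were given at 7.8 mmol/L in 0.5% CMC-Na (solution or suspension), 0.2 mL i.p. daily for 7 days. Mice were then sacrificed and tumors weighed. Inhibition = (mean control weight − mean treated weight)/mean control weight × 100%.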

CCRF S-180 [2] = assay: Antitumor activity against mouse S180 cells xenografted in ip dosed Kunming mouse assessed as tumor growth inhibition after 7 days; format: functional; in short: as §1
HL-60 = assay: Cytotoxicity against human HL60 cells after 48 hrs by MTT assay; format: functional, cell-based; conditions: HL-60, 48 h
In short: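 HL-60 cells were grown in RPMI 1640 with 10% FBS and penicillin/streptomycin, seeded at 5 × 10⁴/mL, and exposed to 5 concentrations (0.01–1.00) in PBS with 4% DMSO, in triplicate. MTT was added at 5 mg/mL for 4 h at 37 °C. Plates were centrifuged (1000 r/min, 10 min), supernatant discarded, and crystals dissolved in DMSO. Read at OD 570/630 nm, blank-corrected against control; IC50 = concentration giving 50% cell death.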

[3] = Lipophilicity, log P of the compound; format: physicochemical; conditions: octanol/water

With `CCCCCCCCCCCCCCCCCC(=O)N[C@@H](Cc1ccc(O)cc1)C(=O)Nc1ccn([C@H]2O[C@@H](CO)[C@H](O)[C@H]2O)c(=O)n1` as the compound, how does the IC50 (HeLa) read?
Its IC50 is 10 µM.

And the Activity (CCRF S-180 [1])?
The Activity was 1.06 g.

And the TGI (CCRF S-180 [2])?
The TGI was 16.5%.

And the IC50 (HL-60)?
Its IC50 is 1.15 µM.

What about the logP [3] of the same compound?
Its logP is 0.97.

With `CCCCCCCCCC(=O)N[C@@H](CCC(=O)O)C(=O)Nc1ccn([C@H]2O[C@@H](CO)[C@H](O)[C@H]2O)c(=O)n1` as the compound, how does the IC50 (HeLa) read?
The IC50 was 5 µM.

And the Activity (CCRF S-180 [1])?
The Activity was 1.072 g.

And the TGI (CCRF S-180 [2])?
Its TGI is 15.6%.

And the IC50 (HL-60)?
The IC50 was 1.86 µM.

What about the logP [3] of the same compound?
Its logP is -0.28.

For `Nc1ccn([C@@H]2O[C@H](CO)[C@@H](O)[C@@H]2O)c(=O)n1` [CYTARABINE], which IC50 (HeLa) is on record?
The IC50 was 464 µM.

What about the IC50 (HL-60) of the same compound?
The IC50 was 0.118 µM.

Which IC50 (HeLa) does the source give for `CCCCCCCCCCCCCC(=O)N[C@H](C(=O)Nc1ccn([C@H]2O[C@@H](CO)[C@H](O)[C@H]2O)c(=O)n1)C(C)C` here?
The IC50 was 26 µM.

And the Activity (CCRF S-180 [1])?
The Activity was 1.163 g.

And the TGI (CCRF S-180 [2])?
Its TGI is 8.4%.

What about the IC50 (HL-60) of the same compound?
Its IC50 is 32.3 µM.

And the logP [3]?
The logP was 0.9.

Which results are given for `CCCCCCCCCC(=O)N[C@@H](CCSC)C(=O)Nc1ccn([C@H]2O[C@@H](CO)[C@H](O)[C@H]2O)c(=O)n1`?
IC50 (HeLa): 3 µM; Activity (CCRF S-180 [1]): 0.944 g; TGI (CCRF S-180 [2]): 25.6%; IC50 (HL-60): 0.28 µM; logP [3]: 0.68

What does the source list for `CCCCCCCCCCCCCC(=O)N[C@@H](CCCNC(=N)N)C(=O)Nc1ccn([C@H]2O[C@@H](CO)[C@H](O)[C@H]2O)c(=O)n1`?
IC50 (HeLa): 32 µM; Activity (CCRF S-180 [1]): 0.773 g; TGI (CCRF S-180 [2]): 39.2%; IC50 (HL-60): 0.405 µM; logP [3]: 0.45

Which results are given for `CCCCCCCCCCCCCCCCCC(=O)N[C@H](C(=O)Nc1ccn([C@H]2O[C@@H](CO)[C@H](O)[C@H]2O)c(=O)n1)C(C)C`?
IC50 (HeLa): 13 µM; Activity (CCRF S-180 [1]): 0.523 g; TGI (CCRF S-180 [2]): 58.9%; IC50 (HL-60): 31.9 µM; logP [3]: 0.91

For `CCCCCCCCCC(=O)N[C@@H](CCCNC(=N)N)C(=O)Nc1ccn([C@H]2O[C@@H](CO)[C@H](O)[C@H]2O)c(=O)n1`, which IC50 (HeLa) is on record?
Its IC50 is 6 µM.

And the Activity (CCRF S-180 [1])?
The Activity was 1.071 g.

And the TGI (CCRF S-180 [2])?
Its TGI is 15.7%.

And the IC50 (HL-60)?
The IC50 was 0.584 µM.

What about the logP [3] of the same compound?
The logP was 0.76.

With `CCCCCCCCCCCCCCCCCC(=O)N[C@@H](CCSC)C(=O)Nc1ccn([C@H]2O[C@@H](CO)[C@H](O)[C@H]2O)c(=O)n1` as the compound, how does the IC50 (HeLa) read?
The IC50 was 9 µM.

And the Activity (CCRF S-180 [1])?
The Activity was 0.438 g.

What about the TGI (CCRF S-180 [2]) of the same compound?
Its TGI is 65.5%.

What about the IC50 (HL-60) of the same compound?
Its IC50 is 0.803 µM.

And the logP [3]?
The logP was 1.09.

Which IC50 (HeLa) does the source give for `CCCCCCCCCCCCCC(=O)N[C@@H](CCC(=O)O)C(=O)Nc1ccn([C@H]2O[C@@H](CO)[C@H](O)[C@H]2O)c(=O)n1` here?
Its IC50 is 41 µM.

What about the Activity (CCRF S-180 [1]) of the same compound?
Its Activity is 0.958 g.

What about the TGI (CCRF S-180 [2]) of the same compound?
The TGI was 24.6%.

What about the IC50 (HL-60) of the same compound?
The IC50 was 0.502 µM.

And the logP [3]?
The logP was 0.25.

Which IC50 (HeLa) does the source give for `CCCCCCCCCCCCCCCCCC(=O)N[C@@H](CCCNC(=N)N)C(=O)Nc1ccn([C@H]2O[C@@H](CO)[C@H](O)[C@H]2O)c(=O)n1` here?
Its IC50 is 12.1 µM.

And the Activity (CCRF S-180 [1])?
The Activity was 1.168 g.

And the TGI (CCRF S-180 [2])?
Its TGI is 8.1%.

What about the IC50 (HL-60) of the same compound?
Its IC50 is 1.7 µM.

What about the logP [3] of the same compound?
The logP was 0.61.

What does the source list for `CCCCCCCCCC(=O)N[C@@H](Cc1ccc(O)cc1)C(=O)Nc1ccn([C@H]2O[C@@H](CO)[C@H](O)[C@H]2O)c(=O)n1`?
IC50 (HeLa): 1 µM; Activity (CCRF S-180 [1]): 1.028 g; TGI (CCRF S-180 [2]): 19.1%; IC50 (HL-60): 2.98 µM; logP [3]: 0.81

With `CCCCCCCCCCCCCC(=O)N[C@@H](Cc1ccc(O)cc1)C(=O)Nc1ccn([C@H]2O[C@@H](CO)[C@H](O)[C@H]2O)c(=O)n1` as the compound, how does the IC50 (HeLa) read?
Its IC50 is 39.1 µM.

What about the Activity (CCRF S-180 [1]) of the same compound?
Its Activity is 1.125 g.

What about the TGI (CCRF S-180 [2]) of the same compound?
Its TGI is 11.4%.

And the IC50 (HL-60)?
Its IC50 is 1.71 µM.

And the logP [3]?
The logP was 0.9.

For `CCCCCCCCCC(=O)N[C@H](C(=O)Nc1ccn([C@H]2O[C@@H](CO)[C@H](O)[C@H]2O)c(=O)n1)C(C)C`, which IC50 (HeLa) is on record?
The IC50 was 4.99 µM.

And the Activity (CCRF S-180 [1])?
Its Activity is 1.181 g.

What about the TGI (CCRF S-180 [2]) of the same compound?
The TGI was 7%.

What about the IC50 (HL-60) of the same compound?
Its IC50 is 2.04 µM.

And the logP [3]?
The logP was 0.78.

For `CCCCCCCCCCCCCCCCCC(=O)N[C@@H](CCC(=O)O)C(=O)Nc1ccn([C@H]2O[C@@H](CO)[C@H](O)[C@H]2O)c(=O)n1`, which IC50 (HeLa) is on record?
The IC50 was 19 µM.

And the Activity (CCRF S-180 [1])?
Its Activity is 1.106 g.

And the TGI (CCRF S-180 [2])?
Its TGI is 12.9%.

What about the IC50 (HL-60) of the same compound?
Its IC50 is 1.14 µM.

What about the logP [3] of the same compound?
The logP was 0.5.

Which IC50 (HeLa) does the source give for `CCCCCCCCCCCCCC(=O)N[C@@H](CCSC)C(=O)Nc1ccn([C@H]2O[C@@H](CO)[C@H](O)[C@H]2O)c(=O)n1` here?
The IC50 was 8.02 µM.

And the Activity (CCRF S-180 [1])?
Its Activity is 0.793 g.

And the TGI (CCRF S-180 [2])?
Its TGI is 37.6%.

And the IC50 (HL-60)?
Its IC50 is 0.272 µM.

What about the logP [3] of the same compound?
Its logP is 0.88.
